Consider 8 molecules from paper PMC7717452 (Journal of Enzyme Inhibition and Medicinal Chemistry, 2020).

Several values for one entry are separate records, joined by “and”; a condition that tells them apart may be missing. Identical values can stand only once. Like-named read-outs stand apart in the source and are kept apart here.

The target in data set [1] is T1, LiTryS (Leishmania infantum trypanothione synthetase) (Leishmania infantum, UniProt A4I2Z3).
T1 sequence (A4I2Z3 1-652): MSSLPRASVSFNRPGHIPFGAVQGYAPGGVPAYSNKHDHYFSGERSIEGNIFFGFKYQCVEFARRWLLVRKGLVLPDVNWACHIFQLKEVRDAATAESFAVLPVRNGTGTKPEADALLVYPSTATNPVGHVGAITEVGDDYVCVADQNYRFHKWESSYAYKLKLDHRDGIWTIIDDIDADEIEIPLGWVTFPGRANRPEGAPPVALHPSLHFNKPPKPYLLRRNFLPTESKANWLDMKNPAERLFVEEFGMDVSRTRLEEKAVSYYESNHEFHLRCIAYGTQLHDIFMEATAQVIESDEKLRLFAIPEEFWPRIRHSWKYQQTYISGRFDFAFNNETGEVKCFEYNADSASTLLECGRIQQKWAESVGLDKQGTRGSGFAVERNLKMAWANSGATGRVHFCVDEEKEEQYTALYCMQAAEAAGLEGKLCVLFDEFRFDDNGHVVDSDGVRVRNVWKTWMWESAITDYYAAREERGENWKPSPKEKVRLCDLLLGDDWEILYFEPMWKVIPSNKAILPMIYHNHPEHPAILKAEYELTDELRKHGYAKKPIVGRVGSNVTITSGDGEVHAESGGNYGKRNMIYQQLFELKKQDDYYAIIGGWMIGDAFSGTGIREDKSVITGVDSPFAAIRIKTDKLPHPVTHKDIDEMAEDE
Briefly: TryS activity end-point assay. In kind it is biochemical. Particulars: for IC50: ± 2σ, ∼30 assumed for 50 ± 5% inhibition at 30 µM. Put shortly: (§1)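 Recombinant TryS end-point assay in 100 mM HEPES pH 7.4 with 5 mM DTT, 10 mM MgSO4 and 0.5 mM EDTA. ATP was 150 µM and spermidine 2 mM. GSH was 0.25 mM for LiTryS, 0.05 mM for TbTryS and 0.57 mM for TcTryS. Enzyme started the reaction and BIOMOL Green stopped it after 15 min. A650 was read after 20 min at room temperature. Values were corrected with no-enzyme blanks and for compound interference with phosphate. At least quadruplicates; IC50 is given ± 2σn-1.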

For another data set, the target named is T2, TcTryS (Trypanosoma cruzi, UniProt Q9GT49).
T2 sequence (Q9GT49 1-647): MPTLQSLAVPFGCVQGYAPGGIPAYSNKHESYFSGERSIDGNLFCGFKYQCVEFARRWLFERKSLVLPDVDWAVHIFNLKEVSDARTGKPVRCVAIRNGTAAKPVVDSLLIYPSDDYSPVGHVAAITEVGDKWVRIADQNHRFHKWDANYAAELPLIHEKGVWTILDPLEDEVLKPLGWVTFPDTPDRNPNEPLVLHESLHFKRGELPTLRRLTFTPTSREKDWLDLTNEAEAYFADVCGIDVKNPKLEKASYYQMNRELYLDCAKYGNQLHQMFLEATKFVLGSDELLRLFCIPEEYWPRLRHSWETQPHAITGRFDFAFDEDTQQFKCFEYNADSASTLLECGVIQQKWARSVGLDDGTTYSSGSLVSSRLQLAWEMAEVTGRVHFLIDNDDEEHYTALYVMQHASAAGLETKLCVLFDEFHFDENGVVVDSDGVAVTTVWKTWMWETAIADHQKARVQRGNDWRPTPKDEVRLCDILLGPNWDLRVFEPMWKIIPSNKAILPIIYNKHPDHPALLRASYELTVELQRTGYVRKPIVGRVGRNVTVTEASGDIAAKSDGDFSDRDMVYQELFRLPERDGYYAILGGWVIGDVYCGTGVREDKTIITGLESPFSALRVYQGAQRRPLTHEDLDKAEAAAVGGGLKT
Briefly: TryS activity end-point assay. In kind it is biochemical. Particulars: for IC50: IC50 value, TcTryS, ± 2σ, ~30 assumed for 50 ± 5% inhibition at 30 µM. Put shortly:
as §1

The test system of data set [2] is L. braziliensis amastigotes. The data set is described as follows: Macrophage infection assay, L. braziliensis amastigotes. In kind it is cell-based, Leishmania braziliensis. The following applies: for SI, L. braziliensis amastigotes: selectivity index, macrophage CC50 and amastigote EC50. The gist of the method: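 J774 macrophages were plated on coverslips at 1 × 10^5 cells/mL in DMEM with 1% FBS. They were infected with stationary-phase L. braziliensis promastigotes (MHOM/BR/01/BA788; 1:20) for 2 h at room temperature, then 22 h at 35 °C. After washing, cells got test compound (5 or 10 µM, or 10–0.01 µM) in 1% DMSO for 24 h at 37 °C and 5% CO2. Cells were EtOH-fixed and DAPI-stained, and 100–200 macrophages were imaged. % infected cells is relative to DMSO.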

The subject of the next data set is L. infantum amastigotes. The data set is described as follows: Macrophage infection assay, L. infantum amastigotes. In kind it is cell-based, Leishmania infantum. The following applies: for SI, L. infantum amastigotes: selectivity index, macrophage CC50 and amastigote EC50. The gist of the method:
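J774 macrophages on coverslips (1 × 10^5 cells/mL, DMEM with 1% FBS) were infected with stationary-phase L. infantum promastigotes (1:20) for 2 h at room temperature, then 22 h at 37 °C. After washing, test compound (10–0.01 µM, up to seven concentrations, at least duplicates, 1% DMSO) was added for 24 h at 37 °C. DAPI-stained infected cells were counted by microscopy relative to DMSO. EC50 came from a four-parameter sigmoid fit.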

Data set [3] deals with T3, LiTryS (Leishmania infantum, UniProt A4I2Z3).
T3 sequence (A4I2Z3 1-652): T1 sequence (A4I2Z3 1-652)
Particulars: read-out: Ki, nucleotide-binding site of the enzyme; ADP; cited from earlier work.

The next data set deals with T4, TbTryS (Trypanosoma brucei brucei, UniProt Q8IEX1).
T4 sequence (Q8IEX1 1-627): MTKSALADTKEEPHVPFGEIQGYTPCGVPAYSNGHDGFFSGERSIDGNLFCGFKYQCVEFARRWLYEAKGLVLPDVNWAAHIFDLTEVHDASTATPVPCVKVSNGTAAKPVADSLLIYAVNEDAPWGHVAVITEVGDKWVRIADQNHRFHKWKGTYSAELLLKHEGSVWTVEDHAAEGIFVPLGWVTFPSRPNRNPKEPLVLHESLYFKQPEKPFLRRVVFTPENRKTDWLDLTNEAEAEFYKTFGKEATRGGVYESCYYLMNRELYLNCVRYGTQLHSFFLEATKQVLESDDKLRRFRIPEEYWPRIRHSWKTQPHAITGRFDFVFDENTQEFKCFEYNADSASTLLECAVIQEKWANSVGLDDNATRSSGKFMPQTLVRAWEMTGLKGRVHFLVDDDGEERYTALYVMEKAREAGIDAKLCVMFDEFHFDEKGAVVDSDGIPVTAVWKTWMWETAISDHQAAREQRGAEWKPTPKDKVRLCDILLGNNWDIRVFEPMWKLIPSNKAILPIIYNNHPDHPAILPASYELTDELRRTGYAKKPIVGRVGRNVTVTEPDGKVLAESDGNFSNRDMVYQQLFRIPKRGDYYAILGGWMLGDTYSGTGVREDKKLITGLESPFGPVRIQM
The data set is described as follows: TryS activity end-point assay. In kind it is biochemical. The gist of the method: as §1

The target of data set [4] is T3, LiTryS. The data set is described as follows: Kinetic assays for LiTryS. In kind it is biochemical. Particulars: double reciprocal plots. The gist of the method: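 LiTryS in 100 mM HEPES pH 7.4, 10 mM MgSO4, 0.5 mM EDTA, 5 mM DTT at 28 °C. Enzyme-started, linear 15 min, colorimetric stop, A650 after 20 min. Variable GSH 100–3 µM (SP 13 mM, ATP 200 µM); ATP 200–6 µM (SP 13 mM, GSH 250 µM); SP 13–0.41 mM or GSP 250–7.8 µM (ATP 200 µM, GSH 250 µM).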

The test system of data set [5] is Mouse macrophages from the cell line J774. Briefly: Cytotoxicity assay. In kind it is cell-based. The following applies: 24 h, non-infected J774. Put shortly:
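J774 mouse macrophages were grown in DMEM with 10% FBS and penicillin/streptomycin at 37 °C in humidified 5% CO2. Cells were seeded at 6 × 10^4 cells/mL and exposed the next day for 24 h to test compound at 100 to 0.001 µM (200 µM for one compound). The WST-1 signal was read at A450. % cytotoxicity was calculated against DMSO-treated and untreated cells, and CC50 is given ± σn–1.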

Data set [6] relates to L. infantum promastigotes (WT and TryS sKO). The data set is described as follows: Intracellular low molecular mass thiols, promastigotes. In kind it is cell-based, Leishmania infantum. The following applies: 7 µM, 24 h. Put shortly: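 L. infantum promastigotes (MHOM MA67I7MAP263, WT or TryS single knockout) were seeded at 5 × 10^5/mL in RPMI at 28 °C with 7 µM test compound or 1% DMSO for 24 h. Thiols were reduced with 70 mM NaBH4 in 40 mM HEPES pH 8.0, labelled with 2 mM monobromobimane (70 °C, 3 min) and acid-extracted. They were separated by C18 HPLC against GSH/T(SH)2 standards (2.5–75 nmol), and peak areas are given as % of untreated WT. At least duplicates; unpaired t-test.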

Data set [7] concerns L. infantum amastigotes (WT and sKO). The data set is described as follows: Intracellular low molecular mass thiols, amastigotes in J774 macrophages. In kind it is cell-based, Leishmania infantum. The following applies: 1 µM, 24 h, vs non-treated control. The gist of the method:
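J774 macrophages at 50% confluence were infected with stationary-phase L. infantum WT or single knockout promastigotes (1:40) for 2 h at room temperature, then 22 h at 37 °C. After washing, cells were treated or not with 1 µM test compound for 24 h. Thiols were reduced with NaBH4, labelled with monobromobimane, then separated by C18 HPLC against standards. Non-infected macrophage GSH was subtracted, and values are fold-change versus non-treated. At least duplicates; t-test.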

Where [8] appears, read: 30 µM, NA = not active (enzyme activity > 95%).

`O=C(CN1C(=O)Cc2c([nH]c3ccc(Br)cc23)-c2ccc(Cl)cc21)Nc1nncs1` [Compound 16]: the IC50 in data set [1] (IC50 value, LiTryS) was roughly 30 µM; on TcTryS, 30 µM.

`CN1CCN(C(=O)CN2C(=O)Cc3c([nH]c4ccc(Br)cc34)-c3ccc(Cl)cc32)CC1` [Compound 21, 9-Bromo-3-chloro-5-[2-(4-methylpiperazin-1-yl)-2-oxoethyl]-7,12-dihydrobenzo[2,3]azepino[4,5-b]indol-6(5H)one]: the half-inhibitory concentration (IC50) in [1] (read-out: IC50 value, LiTryS) is 0.4 ± 0.1 µM. In addition, the “% infection by L. braziliensis at 10 µM” value in [2] (10 µM, 24 h, relative to infected non-treated macrophages) turned out to be 65 ± 7%. Moreover, the “SI, L. braziliensis amastigotes” value in data set [2] turned out to be 5. In the data set on L. infantum amastigotes (read-out: EC50, amastigotes L. infantum, intracellular amastigotes in J774, 24 h), the concentration giving a half-maximal response (EC50) worked out at 1 ± 0.5 µM.

Regarding `CC(C)(C)OC(=O)NCCCCNC(=O)CN1C(=O)Cc2c([nH]c3ccc(Br)cc23)-c2ccc(Cl)cc21` [Compound 36], the IC50 in [1] (IC50 value, LiTryS) is roughly 30 µM; on TcTryS, 25 µM.

For the molecule `Nc1ncnc2c1ncn2[C@@H]1O[C@H](COP(=O)(O)OP(=O)(O)O)[C@@H](O)[C@H]1O` [ADP], on LiTryS [3], the Ki was 90 µM.

For `CC(C)(C)OC(=O)N1CCN(CCNC(=O)CN2C(=O)Cc3c([nH]c4ccc(Br)cc34)-c3ccc(Cl)cc32)CC1` [Compound 34], the IC50 in [1] (IC50 value, LiTryS) is roughly 30 µM; on TcTryS, 20 µM.

In [1] (IC50 value, LiTryS), `Cl.O=C(CN1C(=O)Cc2c([nH]c3ccc(Br)cc23)-c2ccc(Cl)cc21)N1CCNCC1` [Compound 20] came in with an IC50 of 0.3 µM. The molecule also showed an IC50 against TbTryS (IC50 value, TbTryS, ± 2σ, ~30 assumed for 50 ± 5% inhibition at 30 µM) of roughly 30 µM. In addition, the “Inhibition mode with respect to ATP and GSH” value on LiTryS [4] (ATP or GSH variable) is reported as “uncompetitive inhibition”. Besides, the “Inhibition mode with respect to SP and GSP” value on LiTryS [4] (SP or GSP variable) is reported as “competitive inhibition”. In addition, the CC50 in [5] (read-out: CC50, macrophages) was found to be 8.1 ± 0.1 µM. In data set [2] (5 µM, 24 h, relative to infected non-treated macrophages), the “% infection by L. braziliensis at 5 µM” value was 15% and 15 ± 1 at 5 µM %. Besides, in data set [2], the “SI, L. braziliensis amastigotes” value is recorded as no less than 21. Also, the “SI, L. infantum amastigotes” value with L. infantum amastigotes was determined as 9. The “T(SH)2 decrease, WT promastigotes” value in data set [6] (WT cells) was found to be 88%. The “T(SH)2 content, sKO promastigotes” value in [6] (sKO cells, detection limit 0.5 nmol T(SH)2/100 million cells) was “undetectable”. Moreover, in data set [7], the “GSH accumulation, WT amastigotes” value amounted to 16 fold; the “GSH accumulation, sKO amastigotes” value is reported as 10 fold; the “T(SH)2 depletion, WT amastigotes” value is reported as “about 40%”; the “T(SH)2 depletion, sKO amastigotes” value was roughly 82%.

For the molecule `O=C1Cc2c([nH]c3ccc(Br)cc23)-c2ccc(Cl)cc2N1` [Compound 1, 3-Chlorokenpaullone], the “% TryS inhibition at 30 µM, LiTryS” value in [1] (setting [8]) was “inactive”. The “% TryS inhibition at 30 µM, TcTryS” value at TcTryS (setting [8]) is “inactive”. For the same molecule, the “% TryS inhibition at 30 µM, TbTryS” value at TbTryS (setting [8]) is “inactive”. The “% cytotoxicity at 200 µM, macrophages” value in data set [5] (200 µM) is 0 at 200 µM %.

Take `C[C@@H]1[C@H](O)[C@@H](C)/C=C/C=C/C=C/C=C/C=C/C=C/C=C/[C@H](O[C@@H]2O[C@H](C)[C@@H](O)[C@H](N)[C@@H]2O)C[C@@H]2O[C@](O)(C[C@@H](O)C[C@@H](O)[C@H](O)CC[C@@H](O)C[C@@H](O)CC(=O)O[C@H]1C)C[C@H](O)[C@H]2C(=O)O` [Amphotericin B, reference compound]: the “SI, L. braziliensis amastigotes” value in data set [2] amounted to 59. Besides, the “SI, L. infantum amastigotes” value in the data set on L. infantum amastigotes turned out to be 100.
